Assay results from publication PMC3866226 (Molecular pharmaceutics, 2013).
Values joined by “and” are separate entries in the source; they are usually repeats but may differ in a detail not shown here. Identical values can stand only once. “Also recorded” adds a separate entry of the source. Bridge positions count the residues as written; N and C are the ends. Square brackets hold non-standard residues; d marks the D form. Peptide text beside a SMILES is read from it.

How the values were obtained:
[1] = test system: B16/F1 melanoma-bearing C57 mice; experiment: Urinary metabolites by radio-HPLC; assay type: in vivo, mouse; conditions: urine at 2 h post-injection of ~3.7 MBq via tail vein
B16/F1 melanoma cells [2] = experiment: Cellular internalization; assay type: cell-based, murine; conditions: after 20 min of incubation at 25 °C, acid wash pH 4.5, n=3
Procedure, shortened: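 Cells at 2.5×10^5/well were grown overnight at 37 °C and washed with binding medium (MEM, 25 mM HEPES pH 7.4, 0.2% BSA, 0.3 mM 1,10-phenanthroline). They were incubated at 25 °C with ~200,000 cpm HPLC-purified radiopeptide for 20–120 min (n=3). Membrane-bound activity was stripped with 40 mM sodium acetate pH 4.5/0.9% NaCl/0.2% BSA. Cells were lysed in 1 N NaOH for 5 min; both fractions were gamma-counted.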

[3] = test system: B16/F1 melanoma-bearing C57 mice; experiment: Effect of L-lysine co-injection on renal and tumor uptake; assay type: in vivo, mouse; conditions: 2 h post-injection, 15 mg L-lysine
Procedure, shortened: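 Groups of 4 tumour-bearing C57 mice received 0.037 MBq radiopeptide mixed with 15 mg L-lysine via injection. Mice were killed at 2 h, and tumours and organs were weighed and gamma-counted. Uptake with versus without L-lysine was compared by unpaired Student's t-test, significance p<0.05.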

[4] = test system: B16/F1 melanoma-bearing C57 mice; experiment: Melanoma imaging by small animal SPECT/CT; assay type: in vivo, mouse; conditions: 2 h post-injection of 7.4 MBq via tail vein
[5] = Biodistribution in B16/F1 melanoma-bearing C57 mice; assay type: in vivo, mouse; conditions: female, C57, mouse, iv, 0.037 MBq, total radioactivity
Procedure, shortened: (§1)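 Female C57 mice bore subcutaneous right-flank tumours from 1×10^6 B16/F1 cells (~0.2 g at 10 days). Radiopeptide, 0.037 MBq in pH 7.4 saline, went in via tail vein. Groups of 4 were killed at 0.5, 2, 4 and 24 h; tumours and organs were weighed and gamma-counted. Blood was taken as 6.5% body weight. Blockade: co-injected 10 µg (6.1 nmol) unlabeled NDP-MSH, 2 h. Results as %ID/g or %ID, mean ± SD, n=4.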

[6] = test system: B16/F1 melanoma-bearing C57 mice; experiment: as above; assay type: in vivo, mouse
Procedure, shortened: as §1

B16/F1 melanoma cells [7] = experiment: Cellular efflux; assay type: cell-based, murine; conditions: loaded 2 h at 25 °C, then 2 h of incubation in the culture medium
Procedure, shortened: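 B16/F1 cells were seeded at 2.5×10^5/well and grown overnight at 37 °C. They were loaded with radiopeptide for 2 h at 25 °C and rinsed twice with ice-cold PBS. Release into culture medium was then monitored. At 20, 40, 60, 90 and 120 min, surface-bound and intracellular radioactivity were collected separately and gamma-counted.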

## CC(C)[C@H](NC(=O)[C@@H]1CCCN1C(=O)[C@H](CCCNC(=N)N)NC(=O)[C@H](CS)NC(=O)[C@H](Cc1c[nH]c2ccccc12)NC(=O)[C@H](CCCNC(=N)N)NC(=O)[C@@H](Cc1ccccc1)NC(=O)[C@H](Cc1c[nH]cn1)NC(=O)[C@H](CCC(=O)O)NC(=O)[C@H](CS)NC(=O)[C@H](CS)NC(=O)[C@H](CCCCN)NC(=O)[C@@H]1CC(=O)N[C@@H](CCCNC(=N)N)C(=O)N[C@@H](C(C)C)C(=O)N[C@@H](CC(=O)O)C(=O)N[C@H](Cc2ccc(O)cc2)C(=O)N1)C(N)=O [^99mTc-RVD-Lys-(Arg^11)CCMSH, metal not drawn] (RVD[dY]DKCCEH[dF]RWCRPV-NH2; lactam N-5)
[1]
  Remained intact in the urine: Approximately 70%
  Transformed to a more hydrophobic compound in the urine: 30%
B16/F1 melanoma cells [2]
  Activity internalized in the cells: ~72%
[3]; versus without L-lysine
  Reduction of renal uptake by L-lysine co-injection: 41% and 40–50%
[3]; p>0.05
  Effect of L-lysine co-injection on tumor uptake: didn't affect the tumor uptake; also recorded: without affecting their tumor uptake
[4]
  Visualization of flank B16/F1 melanoma lesions by SPECT/CT: clearly visualized
[5]; blood
  tissue uptake at 0.5 h: 1.5 ± 0.52 %ID/g
  tissue uptake at 2 h: 0.49 ± 0.05 %ID/g
  tissue uptake at 4 h: 0.54 ± 0.45 %ID/g
  tissue uptake at 24 h: 0.07 ± 0.02 %ID/g
[5]; bone
  tissue uptake at 0.5 h: 1.6 ± 0.73 %ID/g
  tissue uptake at 2 h: 0.57 ± 0.08 %ID/g
  tissue uptake at 4 h: 0.54 ± 0.28 %ID/g
  tissue uptake at 24 h: 0.47 ± 0.05 %ID/g
[5]; brain
  tissue uptake at 0.5 h: 0.15 ± 0.05 %ID/g
  tissue uptake at 2 h: 0.04 ± 0.01 %ID/g
  tissue uptake at 4 h: 0.02 ± 0.01 %ID/g
  tissue uptake at 24 h: 0.03 ± 0.01 %ID/g
[5]; heart
  tissue uptake at 0.5 h: 0.74 ± 0.43 %ID/g
  tissue uptake at 2 h: 0.26 ± 0.15 %ID/g
  tissue uptake at 4 h: 0.16 ± 0.03 %ID/g
  tissue uptake at 24 h: 0.1 ± 0.07 %ID/g
[5]; intestines
  tissue uptake dose at 0.5 h: 1.36 ± 0.27 %ID
  tissue uptake dose at 2 h: 1.59 ± 1.08 %ID
  tissue uptake dose at 4 h: 0.95 ± 0.3 %ID
  tissue uptake dose at 24 h: 0.44 ± 0.22 %ID
[5]; kidneys
  tissue uptake at 0.5 h: 90.2 ± 15.4 %ID/g
  tissue uptake at 2 h: 94 ± 18.3 %ID/g
  tissue uptake at 4 h: 73.9 ± 3.73 %ID/g
  tissue uptake at 24 h: 44.3 ± 12.1 %ID/g
[5]; liver
  tissue uptake at 0.5 h: 1.86 ± 0.17 %ID/g
  tissue uptake at 2 h: 1.4 ± 0.34 %ID/g
  tissue uptake at 4 h: 1.59 ± 0.13 %ID/g
  tissue uptake at 24 h: 1.21 ± 0.26 %ID/g
[5]; lung
  tissue uptake at 0.5 h: 2.01 ± 0.97 %ID/g
  tissue uptake at 2 h: 0.87 ± 0.4 %ID/g
  tissue uptake at 4 h: 0.49 ± 0.43 %ID/g
  tissue uptake at 24 h: 0.19 ± 0.1 %ID/g
[5]; muscle
  tissue uptake at 0.5 h: 11.2 ± 6.02 %ID/g
  tissue uptake at 2 h: 0.17 ± 0.1 %ID/g
  tissue uptake at 4 h: 0.1 ± 0.07 %ID/g
  tissue uptake at 24 h: 0.26 ± 0.02 %ID/g
[5]; pancreas
  tissue uptake at 0.5 h: 0.62 ± 0.25 %ID/g
  tissue uptake at 2 h: 0.1 ± 0.02 %ID/g
  tissue uptake at 4 h: 0.08 ± 0.08 %ID/g
  tissue uptake at 24 h: 0.18 ± 0.07 %ID/g
[5]; skin
  tissue uptake at 0.5 h: 9.59 ± 0.62 %ID/g
  tissue uptake at 2 h: 0.69 ± 0.18 %ID/g
  tissue uptake at 4 h: 0.35 ± 0.08 %ID/g
  tissue uptake at 24 h: 0.42 ± 0.27 %ID/g
[5]; spleen
  tissue uptake at 0.5 h: 0.82 ± 0.43 %ID/g
  tissue uptake at 2 h: 0.4 ± 0.1 %ID/g
  tissue uptake at 4 h: 0.5 ± 0.15 %ID/g
  tissue uptake at 24 h: 0.34 ± 0.06 %ID/g
[5]; stomach
  tissue uptake at 0.5 h: 1.92 ± 0.53 %ID/g
  tissue uptake at 2 h: 1.21 ± 0.61 %ID/g
  tissue uptake at 4 h: 0.96 ± 0.27 %ID/g
  tissue uptake at 24 h: 0.4 ± 0.13 %ID/g
[5]; tumor / blood
  tissue to tissue ratio at 0.5 h: 11.1
  tissue to tissue ratio at 2 h: 34.9
  tissue to tissue ratio at 4 h: 36.4
  tissue to tissue ratio at 24 h: 126
[5]; tumor / kidneys
  tissue to tissue ratio at 0.5 h: 0.19
  tissue to tissue ratio at 2 h: 0.18
  tissue to tissue ratio at 4 h: 0.27
  tissue to tissue ratio at 24 h: 0.2
[5]; tumor / lung
  tissue to tissue ratio at 0.5 h: 8.31
  tissue to tissue ratio at 2 h: 19.7
  tissue to tissue ratio at 4 h: 40.1
  tissue to tissue ratio at 24 h: 46.4
[5]; tumor
  tissue uptake at 0.5 h: 16.7 ± 5.31 %ID/g
  tissue uptake at 2 h: 17.1 ± 3.82 %ID/g
  tissue uptake at 4 h: 19.6 ± 4.68 %ID/g
  tissue uptake at 24 h: 8.81 ± 2.13 %ID/g
[5]; tumor/liver
  tissue to tissue ratio at 0.5 h: 8.98
  tissue to tissue ratio at 2 h: 12.2
  tissue to tissue ratio at 4 h: 12.3
  tissue to tissue ratio at 24 h: 7.28
[5]; tumor/muscle
  tissue to tissue ratio at 0.5 h: 1.48
  tissue to tissue ratio at 2 h: 101
  tissue to tissue ratio at 4 h: 196
  tissue to tissue ratio at 24 h: 33.9
[5]; urine
  dose excreted at 0.5 h: 44.5 ± 3.12%
  dose excreted at 2 h: 59.2 ± 9.65%
  dose excreted at 4 h: 67.5 ± 10%
  dose excreted at 24 h: 76.8 ± 8.21%
[6]; 0.5 h post-injection
  Renal uptake as % of the renal uptake of ^99mTc-RTD-Lys-(Arg^11)CCMSH: 62%
[6]; 2 h post-injection
  Renal uptake as % of the renal uptake of ^99mTc-RTD-Lys-(Arg^11)CCMSH: 70%
[6]; 2 h post-injection, NDP blockade
  Uptake ratio Tumor/Blood: 2.75
[6]; 4 h post-injection
  Renal uptake as % of the renal uptake of ^99mTc-RTD-Lys-(Arg^11)CCMSH: 70%
B16/F1 melanoma cells [7]
  Activity remained inside the cells (cellular efflux): 70%
